# pEC50, pIC50: −log10 of the molar value.
# Key:
# [1] = biological target: T1, Growth hormone secretagogue receptor type 1 (Homo sapiens, UniProt Q92847); assay: Inhibition of human GHS-R1a
# [2] = biological target: T1, Growth hormone secretagogue receptor type 1; assay: Agonist activity at human GHS-R1a assessed as maximum activation at 10 uM relative to ghrelin by aequorin assay; assay type: functional
# Outline: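 Agonist mode of the hGHS-R1a aequorin bioluminescence assay. Compound tested up to a maximum of 10 μM. Peak response is expressed as maximum % activation relative to ghrelin. Values are means of two or three experiments.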
# [3] = biological target: T2, Beta-3 adrenergic receptor (Homo sapiens, UniProt P13945); assay: Inhibition of human adrenergic beta3 receptor
# T2 sequence (P13945 whole entry): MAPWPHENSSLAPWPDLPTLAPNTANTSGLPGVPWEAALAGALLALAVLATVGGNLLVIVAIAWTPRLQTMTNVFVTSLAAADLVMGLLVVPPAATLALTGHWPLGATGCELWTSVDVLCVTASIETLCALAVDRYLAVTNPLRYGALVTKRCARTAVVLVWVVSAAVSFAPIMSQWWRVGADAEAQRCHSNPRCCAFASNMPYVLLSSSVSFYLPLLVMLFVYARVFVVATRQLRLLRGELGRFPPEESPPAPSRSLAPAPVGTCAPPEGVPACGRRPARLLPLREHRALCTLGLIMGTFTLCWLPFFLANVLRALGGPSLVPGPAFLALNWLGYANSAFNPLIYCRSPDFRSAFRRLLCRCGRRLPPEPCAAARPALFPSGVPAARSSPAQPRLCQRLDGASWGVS
# [4] = biological target: T2, Beta-3 adrenergic receptor; assay: Agonist activity at human adrenergic beta3 receptor; assay type: functional
# [5] = biological target: T1, Growth hormone secretagogue receptor type 1; assay: Inhibition of human GHS-R1a at 6.25 uM
# [6] = biological target: T1, Growth hormone secretagogue receptor type 1; assay: Antagonist activity at human GHS-R1a expressed in HEK293 cells assessed as inhibition of ghrelin-stimulated intracellular calcium mobilization; assay type: functional, cell-based
# [7] = biological target: T1, Growth hormone secretagogue receptor type 1; assay: Displacement of [35S]MK0677 from human GHS-R1a
# Outline: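 Competitive binding at GHS-R1a using [35S]-MK-0677 as the radiolabeled probe. IC50 values are means of two or three experiments.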
# T1 sequence (Q92847 whole entry): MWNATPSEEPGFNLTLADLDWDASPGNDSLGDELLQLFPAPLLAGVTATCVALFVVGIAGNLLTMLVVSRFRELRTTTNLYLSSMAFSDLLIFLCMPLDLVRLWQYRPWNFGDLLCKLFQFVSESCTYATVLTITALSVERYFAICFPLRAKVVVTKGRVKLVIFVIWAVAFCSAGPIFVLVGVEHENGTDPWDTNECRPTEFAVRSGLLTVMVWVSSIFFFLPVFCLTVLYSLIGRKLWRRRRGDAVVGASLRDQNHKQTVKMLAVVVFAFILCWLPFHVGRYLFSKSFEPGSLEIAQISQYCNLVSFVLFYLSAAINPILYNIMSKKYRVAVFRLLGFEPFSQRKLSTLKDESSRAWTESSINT
Compound,pIC50 [1],Activity [2] [%],other results
CCCCCCNC(=O)Nc1ccc(S(=O)(=O)Nc2ccc(CCCN)cc2)cc1,6.97,1,–
CCCCCCNC(=O)Nc1ccc(S(=O)(=O)Nc2ccc(CC)cc2)cc1,–,–,inhibition [5]: 47%
CCCCCCNC(=O)Nc1ccc(S(=O)(=O)Nc2ccc(CN)cc2)cc1,5.77,5,–
CCCCCCNC(=O)Nc1ccc(S(=O)(=O)Nc2ccc(CC(C)(C)CN)cc2)cc1,6.35,2,–
CCCCCCNC(=O)Nc1ccc(S(=O)(=O)Nc2ccc(CC(C)(C)O)cc2)cc1,–,–,inhibition [5]: 48%
CCNC(=O)Nc1ccc(S(=O)(=O)Nc2ccc(CC(C)(C)N)cc2)cc1,5.25,4,–
CCCCCCNC(=O)Nc1ccc(S(=O)(=O)Nc2ccc(CC(C)(C)NCC(F)(F)F)cc2)cc1,6.17,1,–
CCCCNC(=O)Nc1ccc(S(=O)(=O)Nc2ccc(CC(C)(C)N)cc2)cc1,6.32,1,–
CCCCCCNC(=O)Nc1ccc(S(=O)(=O)Nc2ccc(CC(C)(C)NC[C@H](O)COc3ccc(O)cc3)cc2)cc1,–,–,pIC50 [6]: 7.40; pIC50 [7]: 7.89
CCCCCCNC(=O)Nc1ccc(S(=O)(=O)Nc2cccc(CCCN)c2)cc1,6.37,51,–
CCCNC(=O)Nc1ccc(S(=O)(=O)Nc2ccc(CC(C)(C)N)cc2)cc1,5.78,1,–
CCCCCCNC(=O)Nc1ccc(S(=O)(=O)Nc2ccc(CC(C)(C)NCC)cc2)cc1,7.52,1,–
CCCCCCNC(=O)Nc1ccc(S(=O)(=O)Nc2cccc(CCN)c2)cc1,6.20,13,–
CCCCCCNC(=O)Nc1ccc(S(=O)(=O)Nc2ccccc2)cc1,5.37,–,–
CCCCCCNC(=O)Nc1ccc(S(=O)(=O)Nc2ccc(CCC(C)(C)N)cc2)cc1,6.51,3,–
CCCCCCNC(=O)Nc1ccc(S(=O)(=O)Nc2ccc(CCN)cc2)cc1,6.57,5,–

# Now from value to compound, other results behind:
pIC50 [1],Activity [2] [%],Compound,other results
7.34,4,CCCCCCNC(=O)Nc1ccc(S(=O)(=O)Nc2ccc(CC(C)(C)N)cc2)cc1,pIC50 [3]: 5.28; pEC50 [4]: < 5.00
6.58,1,CC(C)(N)Cc1ccc(NS(=O)(=O)c2ccc(NC(=O)Nc3ccccc3)cc2)cc1,–
7.11,3,Cc1ccc(NC(=O)Nc2ccc(S(=O)(=O)Nc3ccc(CC(C)(C)N)cc3)cc2)cc1,–
6.86,1,CC(C)(N)Cc1ccc(NS(=O)(=O)c2ccc(NC(=O)NCCc3ccccc3)cc2)cc1,–
7.16,3,Cc1cccc(NC(=O)Nc2ccc(S(=O)(=O)Nc3ccc(CC(C)(C)N)cc3)cc2)c1,–
6.62,6,CCCCCNC(=O)Nc1ccc(S(=O)(=O)Nc2ccc(CC(C)(C)N)cc2)cc1,–
7.68,–,CC(C)(N)Cc1ccc(NS(=O)(=O)c2ccc(NC(=O)NCc3cccc4ccccc34)cc2)cc1,–
6.07,1,CC(C)NC(=O)Nc1ccc(S(=O)(=O)Nc2ccc(CC(C)(C)N)cc2)cc1,–
6.79,1,Cc1ccccc1NC(=O)Nc1ccc(S(=O)(=O)Nc2ccc(CC(C)(C)N)cc2)cc1,–
8.10,0,CC(C)c1ccc(NC(=O)Nc2ccc(S(=O)(=O)Nc3ccc(CC(C)(C)N)cc3)cc2)cc1,–
8.70,–,CC(C)(N)Cc1ccc(NS(=O)(=O)c2ccc(NC(=O)NC(C)(C)c3cccc4ccccc34)cc2)cc1,–
7.80,1,CC(C)(N)Cc1ccc(NS(=O)(=O)c2ccc(NC(=O)Nc3ccc(C(C)(C)C)cc3)cc2)cc1,–
6.89,4,CC(C)(N)Cc1ccc(NS(=O)(=O)c2ccc(NC(=O)NCc3ccccc3)cc2)cc1,–
7.01,3,CCCCCCCNC(=O)Nc1ccc(S(=O)(=O)Nc2ccc(CC(C)(C)N)cc2)cc1,–
7.55,1,CCCCc1ccc(NC(=O)Nc2ccc(S(=O)(=O)Nc3ccc(CC(C)(C)N)cc3)cc2)cc1,–
7.85,1,CCc1ccc(NC(=O)Nc2ccc(S(=O)(=O)Nc3ccc(CC(C)(C)N)cc3)cc2)cc1,–
